Folding enthalpy and Tm data for 36 sequences are collected here from the array DNA melting data of Ke et al. (doi:10.1101/2024.01.08.574731).

Series [1] is described as follows: folding enthalpy; higher = less favourable; fluorescence melt of hairpins on a sequencing array, two-state fit. As to conditions: sodium 0.088 M. Summed up:
(§1)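 Folding enthalpy and melting temperature were estimated with bootstrapped two-state fits and combined across four replicates by inverse-variance weighting, with fitted temperatures raised by 9.35 °C to match UV melts. The data were Cy3 fluorescence of library hairpins, with annealed Cy3 and quencher oligos, on a sequenced MiSeq flow cell in 50 mM Na-HEPES pH 8.0, 25 mM NaCl, imaged in 2.5 °C steps up to 60 °C and normalised to pre-quench Cy3 and control constructs.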

Series [2] in a line: melting temperature; fluorescence melt of hairpins on a sequencing array, two-state fit, raised by 9.35 °C to match UV melts. As to conditions: sodium 0.088 M. Summed up: as §1

In the case of GTACGTGGAAACACGTGC (.(((((....))))).), the folding enthalpy in series [1] was -28 kcal/mol. The Tm in series [2] amounted to 54.2 °C.

As to GTACGTGGAAACATGTGC (.((.((....)).)).), the folding enthalpy in series [1] is -24.4 kcal/mol. The Tm in series [2] is 36.5 °C.

Consider GTACTACGAAAGTACTAC (((.(((....))).))), for which the folding enthalpy in series [1] was -17.8 kcal/mol. Moreover, in series [2], the Tm was 38.6 °C.

As to GTACTACGAAAGTATTAC (((.(((....))).))), in series [1], the folding enthalpy is -23.5 kcal/mol. For the same sequence, the Tm in series [2] worked out at 32.8 °C.

GTACTAGGAAACCAGTAC (((((.(....).))))): the folding enthalpy in series [1] was -26.9 kcal/mol. Further, in series [2], the Tm was 36 °C.

Consider GTACTAGGAAACTAGTAC (((((((....))))))), for which the folding enthalpy in series [1] was -40.1 kcal/mol. The Tm in series [2] came to 52.3 °C.

In the case of GTACTCCGAAAGGAATAC (((.(((....))).))), the folding enthalpy in series [1] was -26 kcal/mol. For the same sequence, in series [2], the Tm came out at 37.7 °C.

Take GTACTCCGAAAGGATTAC (((.(((....))).))): in series [1], the folding enthalpy is -29.8 kcal/mol. Also, in series [2], the Tm worked out at 37.6 °C.

With GTACTCGAAAGAGGGTAC ((((((....)))..))), the folding enthalpy in series [1] is -14.2 kcal/mol. In addition, the Tm in series [2] is 33.7 °C.

For GTACTCGGAAACGAGCAC ((.((((....)))).)), the folding enthalpy in series [1] was -19.3 kcal/mol. The Tm in series [2] worked out at 48.6 °C.

In the case of GTACTCGGAAACGAGTAC (((((((....))))))), in series [1], the folding enthalpy is -37.7 kcal/mol. The Tm in series [2] came out at 63 °C.

For GTACTCGGAAACGGGTAC ((((.((....)).)))), the folding enthalpy in series [1] is -42.6 kcal/mol. The Tm in series [2] turned out to be 50.6 °C.

With GTACTGGAAACAGTAC ((((((....)))))), the folding enthalpy in series [1] was -36 kcal/mol. Further, the Tm in series [2] worked out at 54.7 °C.

In the case of GTACTGGGAAACTAGTAC (((((.(....).))))), the folding enthalpy in series [1] is -36.8 kcal/mol. Moreover, the Tm in series [2] came to 42.2 °C.

For the sequence GTACTTCGAAAGAAATAC (((.(((....))).))), the folding enthalpy in series [1] was -17.1 kcal/mol. The Tm in series [2] is 29.3 °C.

For GTACTTCGAAAGAATAC (((.(((....)))))), the folding enthalpy in series [1] is -7.86 kcal/mol. Besides, the Tm in series [2] worked out at 25.9 °C.

On to GTACTTGAAAAAGTAC ((((((....)))))), for which the folding enthalpy in series [1] was -32.7 kcal/mol. The Tm in series [2] stood at 48.6 °C.

With GTACTTGGAAACAGGTAC ((((.((....)).)))), in series [1], the folding enthalpy is -32.4 kcal/mol. Also, in series [2], the Tm stood at 40.1 °C.

On to GTAGAACGAAAGTTTAC (((.(((....)))))), for which, in series [1], the folding enthalpy was -9.99 kcal/mol. Also, the Tm in series [2] came to 27.4 °C.

Turning to GTAGAACGAAAGTTTTAC (((.(((....))).))), in series [1], the folding enthalpy is -30.6 kcal/mol. In addition, the Tm in series [2] stood at 40.2 °C.

With GTAGAAGAAATTCTAC ((((((....)))))), in series [1], the folding enthalpy is -26.5 kcal/mol. Also, the Tm in series [2] worked out at 39.4 °C.

Regarding GTAGAATCGAAAGATTAC (((..(((....)))))), in series [1], the folding enthalpy is -11 kcal/mol. In series [2], the Tm worked out at 27.3 °C.

GTAGACGAAAGTCTCTAC ((((((....)))..))): in series [1], the folding enthalpy was -11.6 kcal/mol. The Tm in series [2] is 34.9 °C.

GTAGACGGAAACGTCTAC (((((((....))))))): the folding enthalpy in series [1] is -50.1 kcal/mol. Besides, the Tm in series [2] worked out at 61.3 °C.

For the sequence GTAGACTCGAAAGAGTAC (((..(((....)))))), the folding enthalpy in series [1] was -13.9 kcal/mol. The Tm in series [2] is 31.2 °C.

In the case of GTAGAGCGAAAGCTGTAC (((.(((....))).))), the folding enthalpy in series [1] is -25.2 kcal/mol. Moreover, the Tm in series [2] was 50.9 °C.

For the sequence GTAGAGGCGAAAGCCTAC (((..(((....)))))), in series [1], the folding enthalpy was -8.81 kcal/mol. Moreover, the Tm in series [2] worked out at 38 °C.

As for GTAGATCGAAAGATATAC (((.(((....))).))), the folding enthalpy in series [1] was -32.4 kcal/mol. In addition, in series [2], the Tm amounted to 42.3 °C.

Consider GTAGATCGAAAGATTAC (((.(((....)))))), for which, in series [1], the folding enthalpy was -13.5 kcal/mol. For the same sequence, the Tm in series [2] was 29.3 °C.

Consider GTAGATGCGAAAGCATAC (((..(((....)))))), for which the folding enthalpy in series [1] was -11.9 kcal/mol. In addition, in series [2], the Tm turned out to be 31.1 °C.

As to GTAGATGGAAACATCCAC ((.((((....)))).)), the folding enthalpy in series [1] was -16.9 kcal/mol. In addition, the Tm in series [2] is 30.4 °C.

In the case of GTAGATGGAAACATTTAC (((.(((....))).))), in series [1], the folding enthalpy is -17.3 kcal/mol. Besides, in series [2], the Tm came to 32.1 °C.

On to GTAGATGGAAACGTCTAC (((((.(....).))))), for which the folding enthalpy in series [1] is -31.3 kcal/mol. Also, in series [2], the Tm was determined as 43.6 °C.

On to GTAGCAGGAAACTGCTAC (((((((....))))))), for which the folding enthalpy in series [1] was -32.7 kcal/mol. Moreover, the Tm in series [2] amounted to 66.2 °C.

Take GTAGCCGAAAGGCATAC ((((((....))).))): the folding enthalpy in series [1] was -11.9 kcal/mol. In series [2], the Tm stood at 43.5 °C.

As for GTAGCCGAAAGGCATTAC ((((((....)))..))), in series [1], the folding enthalpy is -7.48 kcal/mol. In series [2], the Tm was determined as 27 °C.
